{"data": "Measurements collected from several papers", "target": "Serine/threonine-protein kinase tousled-like 1 (TLK1, Homo sapiens, UniProt Q9UKI8)", "Sequence (Q9UKI8 1-766, as in one of the studies)": "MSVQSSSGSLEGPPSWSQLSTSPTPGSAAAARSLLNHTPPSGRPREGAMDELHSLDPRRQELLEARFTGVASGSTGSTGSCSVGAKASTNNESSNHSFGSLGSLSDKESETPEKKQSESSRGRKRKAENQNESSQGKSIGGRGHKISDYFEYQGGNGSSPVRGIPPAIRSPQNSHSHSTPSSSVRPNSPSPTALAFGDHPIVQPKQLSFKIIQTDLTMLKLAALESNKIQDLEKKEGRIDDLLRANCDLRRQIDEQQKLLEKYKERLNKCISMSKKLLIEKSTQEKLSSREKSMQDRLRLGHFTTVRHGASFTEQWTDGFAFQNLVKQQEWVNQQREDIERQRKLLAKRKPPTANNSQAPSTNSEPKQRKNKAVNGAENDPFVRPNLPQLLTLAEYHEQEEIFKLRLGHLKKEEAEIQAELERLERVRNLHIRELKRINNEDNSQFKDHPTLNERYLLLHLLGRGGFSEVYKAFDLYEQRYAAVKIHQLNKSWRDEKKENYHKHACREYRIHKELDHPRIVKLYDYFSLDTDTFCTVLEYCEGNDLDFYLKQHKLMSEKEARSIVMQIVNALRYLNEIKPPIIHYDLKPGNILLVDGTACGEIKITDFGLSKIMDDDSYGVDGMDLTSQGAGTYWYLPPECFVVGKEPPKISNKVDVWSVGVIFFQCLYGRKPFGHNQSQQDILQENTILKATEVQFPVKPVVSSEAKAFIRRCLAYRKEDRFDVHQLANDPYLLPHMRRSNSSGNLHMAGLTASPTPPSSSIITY"}
{"Structure (SMILES)": "O=C(N1CCS(=O)(=O)CC1)N1C[C@H](c2ccc(OC(F)(F)F)cc2)C[C@H](c2nc(C3CC3)no2)C1", "read-out": "cell-free assay", "method": "competition with immobilised ligand", "concentration": "1 µM", "measurement": "remaining binding", "value": "94%"}
{"Structure (SMILES)": "COc1cc(Nc2cnc(C#N)c(O[C@H](C)CN(C)C)n2)ncc1-c1cnn(C)c1", "read-out": "enzyme activity", "mode": "inhibitor", "method": "radiometric", "concentration": "10 µM", "measurement": "remaining activity", "value": "93%"}
{"Structure (SMILES)": "Cc1ccc(NC(=O)c2ccc(C)c(C(F)(F)F)c2)cc1C#Cc1nn(C2CCC(O)CC2)c2ncnc(N)c12 (stereo not shown)", "read-out": "cell-free assay", "concentration": "10 µM", "measurement": "remaining signal", "value": "95%"}
{"Structure (SMILES)": "CC(C)(C)c1nc2c(s1)c1nc(N)ncc1c1ccc(NS(=O)(=O)c3c(F)cccc3F)c(F)c12", "read-out": "enzyme activity", "mode": "inhibitor", "method": "radiometric", "concentration": "1 µM", "measurement": "remaining activity", "value": "92%"}
{"Structure (SMILES)": "Cc1cnc(NC2CCOCC2)nc1-n1cnc(C(=O)NC(CN)c2cc(F)cc(Cl)c2)c1 (stereo not shown)", "read-out": "enzyme activity", "mode": "inhibitor", "method": "radiometric", "concentration": "1 µM", "measurement": "remaining activity", "value": "99%"}
{"Structure (SMILES)": "CC(C)(C)c1nc(-c2cccc(NS(=O)(=O)c3c(F)cccc3F)c2F)c(-c2ccnc(N)n2)s1", "read-out": "enzyme activity", "mode": "inhibitor", "method": "radiometric", "concentration": "1 µM", "measurement": "remaining activity", "value": "108%"}
{"Structure (SMILES)": "Cc1ccc(C(=O)NCc2ccsc2)cc1C#Cc1cn(C(C)C)c2ncnc(N)c12", "read-out": "enzyme activity", "mode": "inhibitor", "concentration": "1 µM", "measurement": "activity vs control", "value": "80%"}
{"Structure (SMILES)": "C[C@@H](c1cccc(C#N)c1)n1cc(Cl)cc(C(N)=O)c1=N", "read-out": "cell-free assay", "method": "competition with immobilised ligand", "concentration": "1 µM", "measurement": "remaining binding", "value": "100%"}
{"Structure (SMILES)": "COc1cc(Cl)c(C(=O)N[C@@H](CN[C@H]2CC[C@@H](N)CC2)Cc2ccc(C#N)cc2)cc1-c1ccc(CN[C@H](C)c2ccc(C)cc2)o1", "read-out": "enzyme activity", "mode": "inhibitor", "concentration": "1 µM", "measurement": "remaining activity", "value": "94%"}
{"Structure (SMILES)": "Cc1ccc(C(=O)Nc2ccc(CN3CCN(C)CC3)c(C(F)(F)F)c2)cc1C#Cc1cnc2cccnn12", "read-out": "enzyme activity", "mode": "inhibitor", "concentration": "23.5 nM", "measurement": "remaining activity", "value": "100%"}
{"Structure (SMILES)": "Cc1sc(C(=O)NC2COC2)cc1-n1cc(NC(=O)Nc2c(F)cccc2Cl)cn1", "read-out": "enzyme activity", "mode": "inhibitor", "concentration": "10 µM", "measurement": "remaining activity", "value": "105%"}
{"Structure (SMILES)": "COc1ccc2c(O[C@@H]3C[C@H]4C(=O)N[C@]5(C(=O)O)CC5/C=C\\CCCCC[C@H](NC(=O)OC5CCCC5)C(=O)N4C3)cc(-c3csc(NC(=O)C(C)C)n3)nc2c1C (stereo partly shown)", "read-out": "cell-free assay", "method": "competition with immobilised ligand", "concentration": "1 µM", "measurement": "remaining binding", "value": "100%"}
{"Structure (SMILES)": "O=C(Nc1cnn(-c2csc(C(=O)NC3COC3)c2)c1)Nc1c(F)cccc1Cl", "read-out": "enzyme activity", "mode": "inhibitor", "concentration": "5 µM", "measurement": "remaining activity", "value": "53.4%"}
{"Structure (SMILES)": "CC(C)(O)[C@H]1CC[C@H](Nc2ccc3ncc(-c4cccc(C(F)(F)F)c4)n3n2)CC1", "read-out": "enzyme activity", "mode": "inhibitor", "concentration": "1 µM", "measurement": "remaining activity", "value": "94.2%"}
{"Structure (SMILES)": "COc1cc(/C=C/C(=O)CC(=O)/C=C/c2ccc(O)c(OC)c2)ccc1O", "read-out": "enzyme activity", "mode": "inhibitor", "concentration": "1 µM", "measurement": "activity vs control", "value": "128%"}
{"Structure (SMILES)": "Cc1cc(NC(=O)c2cccc3cc(-c4cccc5[nH]nc(N)c45)ccc23)ccc1F", "read-out": "enzyme activity", "mode": "inhibitor", "concentration": "0.1 µM", "measurement": "activity vs control", "value": "88%"}
{"Structure (SMILES)": "CN1CC(Oc2cnc(C#N)cc2-c2ccn3nc(NC(=O)C4CC4)cc3c2)C1", "read-out": "enzyme activity", "mode": "inhibitor", "concentration": "1 µM", "measurement": "inhibition", "value": "-13%"}
{"Structure (SMILES)": "C[C@H](c1ccnc(Nc2nc3ccc(-c4cc(N(C)C)ncn4)cc3[nH]2)c1)N1CCN(C(=O)CC(F)(F)F)CC1", "read-out": "cell-free assay", "method": "competition with immobilised ligand", "concentration": "0.1 µM", "measurement": "remaining binding", "value": "76%"}
{"Structure (SMILES)": "Nc1ncnc2occ(-c3ccc(NC(=O)Nc4cc(C(F)(F)F)ccc4F)cc3)c12", "read-out": "cell-free assay", "mode": "inhibitor", "concentration": "20 µM", "measurement": "remaining signal", "value": "39%"}
